Consider eleven molecules from paper PMC5074691 (Cell reports, 2016).

Positions count from the first letter of the chain named. Numbers in names are those of the source. No end group written: not given here.

Test [1] deals with MORC3 CW domain (wild type, GST tag cleaved) (human). Briefly: other fluorescence titration.
The target of test [2] is MORC3-CW E453A (human). Briefly: ITC.
The test system of test [3] is MORC3-CW E453A. Briefly: 1H,15N TROSY/HSQC NMR titration and competition on MORC3-CW E453A. Format: binding, human.
Test [4] deals with reconstituted nucleosome core particles (NCPs). Briefly: EMSA with nucleosome core particles. Format: binding. The note with it: 1 to 20 molar excess protein; NCPs (3 pM); 20 mM Tris-HCl pH 7.5, 150 mM NaCl, 2 mM DTT; 1 h, room temperature. In short, it runs like this:
(§1)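 MORC3 His-ATPase (aa 1–392, E. coli-expressed, Ni-NTA purified) is titrated onto the nucleic acid substrate; for 601 DNA, His-ATPase-CW (aa 1–455) is also tested. Mixtures run on 5% polyacrylamide gels in 0.2x TB at 150 V for 1 h on ice, then are stained with ethidium bromide and imaged.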
Background: A gel shift assay detects complexes by their altered migration in electrophoresis.

The test system of test [5] is Widom 601 DNA. Briefly: EMSA with Widom 601 DNA. The note with it: 1 to 20 molar excess protein; 601 DNA (3 pM); 20 mM Tris-HCl pH 7.5, 150 mM NaCl, 2 mM DTT; 1 h, room temperature. The class given is binding. The method in brief: as §1
Test [6] has as its system MORC3 His-ATPase-CW. Briefly: ATPase assay. The class given is biochemical, human. The conditions noted are these: with DNA. In short, it runs like this: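 Human MORC3 His-ATPase-CW (aa 1–455), expressed in E. coli Rosetta2(DE3) pLysS, Ni-NTA purified in HEPES buffers, used at 1.5–3.0 μM. Run 20 min at 22 °C or 30 min at 30 °C, read at A360. SD from ≥3 experiments (two at 30 °C).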

The subject of test [7] is chromatin in HeLa cells. Briefly: Chromatin association assay. Format: cell-based. The note with it: 48 h post transfection, fractionation and immunoblot. The method in brief: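 HeLa cells (DMEM, 10% FBS, pen/strep) are transfected with full-length human N-terminal 3xFLAG-MORC3, WT or CW mutants, and trypsinized at 48 h. The washed chromatin pellet is nuclease-solubilized. Fractions (1–5 µg) are immunoblotted for FLAG, β-tubulin and H3.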
A general note: A western blot detects proteins with antibodies after separation by electrophoresis.

Test [8] concerns nuclear bodies (NBs) in HeLa cells. Briefly: Confocal immunofluorescence of FLAG-tagged MORC3. The class given is cell-based. The note with it: 48 h post transfection, anti-FLAG. In short, it runs like this: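 HeLa in DMEM/10% FBS/penicillin-streptomycin grown on chamber slides, transiently transfected (TurboFect) with WT or CW-mutant 3xFLAG-MORC3 (C416S, C416A, W419A). At 48 h: cold methanol fixation (−20°C, 10 min), 1% BSA block 30 min, anti-FLAG 1:200 for 1 h at 25°C, then Alexa Fluor 647 secondary 1:1000 for 1 h. DAPI mount; confocal imaging with 100X objective.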

Test [9] has as its target T1, MORC3 CW domain (residues 407-455), crystallised (human, UniProt Q14149 407-455).
T1 chain (looked up): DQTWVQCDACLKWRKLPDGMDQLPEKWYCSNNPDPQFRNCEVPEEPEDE
Briefly: crystal structure.

“histone H3K4me3 peptide (residues 1-12 of H3) (from UniProt P68431 2-13)”: the Kd (as a rule, the concentration at which binding is half-saturated) in [1] stood at 640 nM.

Turning to histone H3K4me1 peptide, in test [1], the Kd is 740 nM.

histone H3K4me2 peptide registered a Kd in test [1] of 670 nM.

B1: MORC3 His-ATPase domain (aa 1-392) (domain or fragment)
chain: MAAQPPRGIRLSALCPKFLHTNSTSHTWPFSAVAELIDNAYDPDVNAKQIWIDKTVINDHICLTFTDNGNGMTSDKLHKMLSFGFSDKVTMNGHVPVGLYGNGFKSGSMRLGKDAIVFTKNGESMSVGLLSQTYLEVIKAEHVVVPIVAFNKHRQMINLAESKASLAAILEHSLFSTEQKLLAELDAIIGKKGTRIIIWNLRSYKNATEFDFEKDKYDIRIPEDLDEITGKKGYKKQERMDQIAPESDYSLRAYCSILYLKPRMQIILRGQKVKTQLVSKSLAYIERDVYRPKFLSKTVRITFGFNCRNKDHYGIMMYHRNRLIKAYEKVGCQLRANNMGVGVVGIIECNFLKPTHNKQDFDYTNEYRLTITALGEKLNDYWNEMKVKKNTE
Take B1: in [2], the Kd is 9000 nM and the stoichiometry N (commonly the number of molecules, sites or subunits per partner or assembly) was 1.

B2: His-ATPase: His-tagged isolated ATPase domain of MORC3 (aa 1-392) (protein)
chain: B1 chain
modifications: left off: His tag, end not stated, kept
With B2, the “chemical shift perturbation / complex formation in TROSY” value in [3] (10 mM HEPES pH 7.4, 100 mM NaCl, 1 mM TCEP, 7% D2O, 298K) is on record as “Substantial chemical shift perturbations”. Also, in [3] (His-ATPase titrated into CW E453A:H3K4me0 (1:4), 10 mM HEPES pH 7.4), the “displacement of H3K4me0 from CW E453A:H3K4me0 complex” value was “could not efficiently displace H3K4me0”. Further, the “NCP binding by EMSA” value in test [4] is recorded as “resulted in a shift of the DNA and/or NCP bands”. Moreover, the “DNA binding by EMSA” value in [5] was “resulted in a shift of the DNA and/or NCP bands”.

B3: His-ATPase-CW: MORC3 construct harboring linked ATPase and CW domains (aa 1-455), His-tagged (protein)
chain: MAAQPPRGIRLSALCPKFLHTNSTSHTWPFSAVAELIDNAYDPDVNAKQIWIDKTVINDHICLTFTDNGNGMTSDKLHKMLSFGFSDKVTMNGHVPVGLYGNGFKSGSMRLGKDAIVFTKNGESMSVGLLSQTYLEVIKAEHVVVPIVAFNKHRQMINLAESKASLAAILEHSLFSTEQKLLAELDAIIGKKGTRIIIWNLRSYKNATEFDFEKDKYDIRIPEDLDEITGKKGYKKQERMDQIAPESDYSLRAYCSILYLKPRMQIILRGQKVKTQLVSKSLAYIERDVYRPKFLSKTVRITFGFNCRNKDHYGIMMYHRNRLIKAYEKVGCQLRANNMGVGVVGIIECNFLKPTHNKQDFDYTNEYRLTITALGEKLNDYWNEMKVKKNTEYPLNLPVEDIQKRPDQTWVQCDACLKWRKLPDGMDQLPEKWYCSNNPDPQFRNCEVPEEPEDE
modifications: left off: His tag, end not stated, kept
As for B3, the “DNA binding by EMSA” value in [5] is listed as “impaired”. Besides, the “effect of linked CW on rate of hydrolysis in the presence of DNA” value in [6] is “considerably decreased the rate of hydrolysis in the presence of DNA”.

B4: WT FLAG-MORC3: FLAG-tagged full length wild-type MORC3 (protein, UniProt Q14149 1-939, looked up)
chain: MAAQPPRGIRLSALCPKFLHTNSTSHTWPFSAVAELIDNAYDPDVNAKQIWIDKTVINDHICLTFTDNGNGMTSDKLHKMLSFGFSDKVTMNGHVPVGLYGNGFKSGSMRLGKDAIVFTKNGESMSVGLLSQTYLEVIKAEHVVVPIVAFNKHRQMINLAESKASLAAILEHSLFSTEQKLLAELDAIIGKKGTRIIIWNLRSYKNATEFDFEKDKYDIRIPEDLDEITGKKGYKKQERMDQIAPESDYSLRAYCSILYLKPRMQIILRGQKVKTQLVSKSLAYIERDVYRPKFLSKTVRITFGFNCRNKDHYGIMMYHRNRLIKAYEKVGCQLRANNMGVGVVGIIECNFLKPTHNKQDFDYTNEYRLTITALGEKLNDYWNEMKVKKNTEYPLNLPVEDIQKRPDQTWVQCDACLKWRKLPDGMDQLPEKWYCSNNPDPQFRNCEVPEEPEDEDLVHPTYEKTYKKTNKEKFRIRQPEMIPRINAELLFRPTALSTPSFSSPKESVPRRHLSEGTNSYATRLLNNHQVPPQSEPESNSLKRRLSTRSSILNAKNRRLSSQFENSVYKGDDDDEDVIILEENSTPKPAVDHDIDMKSEQSHVEQGGVQVEFVGDSEPCGQTGSTSTSSSRCDQGNTAATQTEVPSLVVKKEETVEDEIDVRNDAVILPSCVEAEAKIHETQETTDKSADDAGCQLQELRNQLLLVTEEKENYKRQCHMFTDQIKVLQQRILEMNDKYVKKETCHQSTETDAVFLLESINGKSESPDHMVSQYQQALEEIERLKKQCSALQHVKAECSQCSNNESKSEMDEMAVQLDDVFRQLDKCSIERDQYKSEVELLEMEKSQIRSQCEELKTEVEQLKSTNQQTATDVSTSSNIEESVNHMDGESLKLRSLRVNVGQLLAMIVPDLDLQQVNYDVDVVDEILGQVVEQMSEISST
modifications: full-length FLAG tag
Take B4: the association with chromatin entry in [7] is “purifies in the chromatin and soluble fractions”. The nuclear localization entry in [8] was “localized to NBs”.

B5: W419A: FLAG-tagged MORC3 mutant that abrogates binding to the histone H3 tail (protein, UniProt Q14149 1-939, looked up, variant W419A)
chain: B4 chain with W419A
modifications: full-length FLAG tag
As to B5, the association with chromatin result in test [7] was “did not associate with chromatin and were found only in the soluble fractions”. Also, the nuclear localization result in [8] is recorded as “diffused throughout the nucleus”.

B6: C416A: FLAG-tagged MORC3 mutant in CW domain that disrupts the CW structure (protein, UniProt Q14149 1-939, looked up, variant C416A)
chain: B4 chain with C416A
modifications: full-length FLAG tag
Regarding B6, the association with chromatin result in test [7] was “did not associate with chromatin and were found only in the soluble fractions”. Moreover, in test [8], the nuclear localization result is reported as “diffused throughout the nucleus”.

B7: C416S: FLAG-tagged MORC3 mutant in CW domain that disrupts the CW structure (protein, UniProt Q14149 1-939, looked up, variant C416S)
chain: B4 chain with C416S
modifications: full-length FLAG tag
As for B7, the association with chromatin result in [7] was “did not associate with chromatin and were found only in the soluble fractions”.

Consider ARTK(Me3)QTARKSTG (peptide, UniProt P68431 2-13, looked up) [histone H3K4me3 peptide (residues 1-12 of H3)], for which the binding result in [9] is reported as “binds”.
